The record followed here is ChEMBL document CHEMBL4052634, “Covalent inhibitors of LgtC: A blueprint for the discovery of non-substrate-like inhibitors for bacterial glycosyltransferases” (Bioorg Med Chem, 2017).

Activity calls are given as the source filed them.

Assay [1] deals with Neisseria meningitidis. Description: Inhibition of Neisseria meningitidis alpha-1,4-galactosyltransferase at 25 to 100 uM using lactose as substrate preincubated for 10 mins in presence of UDP-Gal followed by substrate addition measured after 20 mins. In outline:
(§1)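 LgtC pre-incubated 10 min at 30 °C with inhibitor (DMSO, 10% final) and UDP-Gal 28 µM in 13 mM HEPES pH 7.0 with MnCl2 5 mM, CIP 10 U/mL, lysozyme 1 mg/mL, 0.01% Triton; lactose 2 mM then added, 20 min at 30 °C; malachite green absorbance at 620 nm converted via UDP calibration; triplicate.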

A short description of assay [2]: Binding affinity to L-cysteine assessed as covalent adduct formation at 0.06 mmol by 1H NMR analysis. Particulars: TDE = time-dependent effect. The method, boiled down: (§2)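 Amino acid (0.06 mmol; cysteine in d6-DMSO, serine in D2O) added to inhibitor (0.06 mmol) in d6-DMSO in an NMR tube, mixed by shaking; 1H-NMR (400 MHz) recorded at 298 K at time points from 0-190 min to follow adduct formation.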

Assay [3] addresses Intestinal-type alkaline phosphatase (Bos taurus) (UniProt P19111). Description: Inhibition of calf intestinal alkaline […] at 0.1 to 100 uM using UDP as substrate after 20 mins by malachite green dye-based assay.
In assay [4] the test system is Neisseria meningitidis. Description: Inhibition of Neisseria meningitidis alpha-1,4-galactosyltransferase assessed as enzyme activity at 100 uM using beta-lactose as substrate preincubated for 10 mins in presence of UDP-Gal donor followed by substrate addition incubated for 20 mins measured before diafiltration by colorimetric analysis (reference value: 84%). The method, boiled down: (§3)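 DTT-activated LgtC pre-incubated with inhibitor (100 µM) or DMSO plus UDP-Gal 28 µM, 10 min at 30 °C; lactose 2 mM added, 20 min at 30 °C. Activity measured in samples taken before, and after diafiltration (10 kDa cut-off, 4 °C, two 50 min spins with one HEPES pH 7.0 wash), under standard conditions (2 mM lactose, 28 µM UDP-Gal, 20 min, 30 °C), malachite green readout.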

The nature of assay [5]: Inhibition of Neisseria meningitidis alpha-1,4-galactosyltransferase using lactose as substrate in presence of UDP-Gal measured after 20 min by malachite green dye-based assay. In outline: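 Recombinant LgtC, pre-activated with DTT (10 mM, 1:1, 30 min, 30 °C). Reaction contained MnCl2 5 mM, CIP 10 U/mL, lysozyme 1 mg/mL, Triton 0.01%, 13 mM HEPES pH 7.0, lactose 2 mM, inhibitor 0.1–100 µM (10% DMSO final), UDP-Gal 28 µM. No pre-incubation; 20 min at 30 °C. Released phosphate read by malachite green at 620 nm against a UDP calibration curve. Turnover adjusted to 20–50%. IC50 from sigmoidal fit of background-corrected % activity; at least triplicate.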

The subject of assay [6] is Neisseria meningitidis. In words: Binding affinity to Neisseria meningitidis alpha-1,4-galactosyltransferase assessed as covalent adduct formation at 100 uM after 20 mins by mass spectrometric analysis. The method, boiled down: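 LgtC stock without DTT activation, diluted in 13 mM HEPES pH 7.0, incubated with inhibitor (100 or 50 µM, added in DMSO; 10% final DMSO) for 20 min at 30 °C; samples injected directly for electrospray MS to detect protein-inhibitor adducts.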

The nature of assay [7]: Binding affinity to L-serine assessed as covalent adduct formation at 0.06 mmol by 1H NMR analysis. In outline:
as §2

Assay [8] can be described thus: Binding affinity to L-lysine assessed as adduct formation at 0.06 mmol by 1H NMR analysis. In outline:
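Lysine (0.06 mmol in D2O) mixed with inhibitor (0.06 mmol) in d6-DMSO in an NMR tube by shaking; 1H-NMR spectra at 400 MHz, 298 K, taken at time points over 0-190 min.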

Assay [9] concerns Neisseria meningitidis. Description: Inhibition of Neisseria meningitidis alpha-1,4-galactosyltransferase at 0.1 to 100 uM using lactose as substrate after 20 mins in presence of UDP-Gal and measured in presence of varying acceptor concentration by malachite green dye-based assay. The method, boiled down: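 Activated LgtC with inhibitor (0.1-100 µM), UDP-Gal 28 µM, lactose varied 2-50 mM, MnCl2 5 mM, CIP 10 U/ml, lysozyme 1 mg/ml, 0.01% Triton in 13 mM HEPES pH 7.0, no pre-incubation; 20 min at 30 °C, donor turnover 20-50%; malachite green detection of UDP; triplicate.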

For assay [10], the system named is Neisseria meningitidis. Description: Competitive inhibition of Neisseria meningitidis alpha-1,4-galactosyltransferase at 1 to 5 uM using lactose as substrate measured after 20 mins in presence of fixed concentration of UDP-Gal donor and varying concentration of lactose acceptor by Dixon/Cornish-Bowden plot analysis. In outline: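 Acceptor kinetics using standard protocol without pre-incubation: DTT-activated LgtC, UDP-Gal fixed at 100 µM, inhibitor 1, 2, 3, 4, 5 µM, lactose 5, 15, 25 mM, with 5 mM MnCl2, CIP 10 U/ml, lysozyme 1 mg/ml, 0.01% Triton, 13 mM HEPES pH 7.0, 10% DMSO; 20 min at 30 °C, donor turnover <10%; UDP released read by malachite green.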

Assay [11] concerns Neisseria meningitidis. Description: Inhibition of Neisseria meningitidis alpha-1,4-galactosyltransferase C246S mutant expressed in Escherichia coli BL21(DE3) at 100 uM using lactose as substrate in presence of UDP-Gal measured after 20 min by malachite green dye-based assay. In outline:
(§4)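 Mutant LgtC (His-tag purified, Superdex 200), DTT-activated (10 mM, 1:1, 30 min, 30 °C), no pre-incubation with inhibitor. Final: 2 mM lactose, 28 µM UDP-Gal, 5 mM MnCl2, phosphatase CIP 10 U/mL, lysozyme 1 mg/mL, 0.01% Triton, 13 mM HEPES pH 7.0, 10% DMSO; 20 min, 30 °C. UDP read at 620 nm vs UDP calibration, background-corrected; triplicate.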

The test system of assay [12] is Neisseria meningitidis. In words: Inhibition of Neisseria meningitidis alpha-1,4-galactosyltransferase C246A mutant expressed in Escherichia coli BL21(DE3) at 100 uM using lactose as substrate in presence of UDP-Gal measured after 20 min by malachite green dye-based assay. In outline: as §4
The species entered for assay [13] is Bos taurus. Description: Inhibition of bovine beta-1,4-galactosyltransferase at 100 uM using GLcNAc as substrate in presence of UDP-Gal measured after 20 mins by malachite green dye-based assay.
For assay [14], the target named is T1, Galactoside alpha-(1,2)-fucosyltransferase 2 (Homo sapiens) (UniProt Q10981).
T1 sequence (whole entry): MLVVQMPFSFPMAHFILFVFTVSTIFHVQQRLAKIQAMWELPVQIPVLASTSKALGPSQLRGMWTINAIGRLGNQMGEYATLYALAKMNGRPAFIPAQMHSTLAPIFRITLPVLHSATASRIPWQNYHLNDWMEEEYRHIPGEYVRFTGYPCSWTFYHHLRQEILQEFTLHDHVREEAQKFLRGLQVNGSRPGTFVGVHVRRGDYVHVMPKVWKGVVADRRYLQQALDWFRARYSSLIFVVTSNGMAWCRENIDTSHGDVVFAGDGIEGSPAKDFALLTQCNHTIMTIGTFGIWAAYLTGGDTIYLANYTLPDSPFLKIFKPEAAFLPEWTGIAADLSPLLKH
In words: Inhibition of human fucosyltransferase2 at 150 uM using alpha-lactose as substrate in presence of GDP-Fuc measured after 20 mins by malachite green dye-based assay.

Assay [15] relates to Pasteurella multocida. Description: Inhibition of Pasteurella multocida alpha-2,3-sialyltransferase at 150 uM using beta-lactose as substrate in presence of CMP-Neu5Ac measured after 20 mins by malachite green dye-based assay.
For assay [16], the system named is Neisseria meningitidis. Description: Inhibition of Neisseria meningitidis alpha-1,4-galactosyltransferase assessed as enzyme activity at 100 uM using beta-lactose as substrate in presence of UDP-Gal donor/lactose acceptor incubated for 20 mins measured after diafiltration by colorimetric analysis (reference value: 85 %). In outline:
as §3

In assay [17] the test system is Neisseria meningitidis. In words: Inhibition of Neisseria meningitidis alpha-1,4-galactosyltransferase at 25 to 50 uM using lactose as substrate preincubated for 10 mins in presence of UDP-Gal followed by substrate addition measured after 20 mins. The method, boiled down: as §1

Intestinal-type alkaline phosphatase (Bos taurus), sequence (P19111 20-506 limits assumed): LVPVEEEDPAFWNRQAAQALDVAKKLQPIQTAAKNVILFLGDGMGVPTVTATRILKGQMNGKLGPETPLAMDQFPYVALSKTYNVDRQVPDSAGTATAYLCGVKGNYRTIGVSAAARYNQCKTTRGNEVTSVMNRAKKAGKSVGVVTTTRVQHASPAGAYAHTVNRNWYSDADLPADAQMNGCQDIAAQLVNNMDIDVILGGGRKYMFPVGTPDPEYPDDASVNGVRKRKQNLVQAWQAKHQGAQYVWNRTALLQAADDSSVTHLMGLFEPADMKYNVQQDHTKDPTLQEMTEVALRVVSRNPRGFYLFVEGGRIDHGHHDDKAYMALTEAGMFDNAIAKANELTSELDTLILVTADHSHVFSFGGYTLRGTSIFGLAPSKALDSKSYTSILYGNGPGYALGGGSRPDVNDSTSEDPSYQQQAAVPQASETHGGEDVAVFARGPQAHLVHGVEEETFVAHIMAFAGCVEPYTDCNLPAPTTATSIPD

For the compound `Cc1nn(-c2ccccc2)c(O)c1Cc1ccccc1C(F)(F)F`, the inhibition result in assay [1] is “inactive”.
Take `CC1=NN(c2ccccc2)C(=O)/C1=C\c1ccccc1C(F)(F)F`: the Activity entry in [2] was “Tde”. Moreover, the inhibition entry in [3], in assay [9], in assay [12], in assay [13], in [14] and in assay [15] was “inactive” throughout. Further, the inhibition in assay [4] worked out at 30%; in assay [16], 23%. In addition, the IC50 in assay [5] stood at 27 µM. Further, the outcome in assay [6] was Active. Besides, the result in assay [7] and in assay [8] was inactive. For the same compound, the inhibition entry in assay [10] and in assay [11] was “Active” in each case.
For the compound `COc1ccc(/C=C2\SC(=S)N(c3ccccc3)C2=O)cc1Br`, the inhibition result in [1] and in [17] was “inactive” throughout.
